Measurements from ChEMBL document CHEMBL1671716, “Antimicrobial susceptibility patterns for recent clinical isolates of anaerobic bacteria in South Korea” (2010).
In brackets after ≈: the same amount, converted by molar mass.

Columns and labels:
Type in all cases: functional
Prevotella intermedia = experiment: Antimicrobial activity against Prevotella intermedia after 48 hrs by agar dilution method
Method in brief: (§1)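 CLSI agar dilution (M11-A7); inoculum 10^5 CFU applied by replicator; plates incubated anaerobically 48 h at 37°C. For piperacillin-tazobactam, tazobactam held constant at 4 μg/ml.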

[1] = tested on: Porphyromonas asaccharolytica; experiment: Antimicrobial activity against Porphyromonas asaccharolytica after 48 hrs by agar dilution method; method in brief: as §1
Schaalia meyeri = experiment: Antimicrobial activity against Actinomyces meyeri assessed as percent susceptible isolates after 48 hrs by agar dilution method
Fusobacterium necrogenes = experiment: Antimicrobial activity against Fusobacterium necrogenes after 48 hrs by agar dilution method; method in brief: as §1
Bifidobacterium sp. [2] = experiment: Antimicrobial activity against Bifidobacterium sp. assessed as percent resistant isolates after 48 hrs by agar dilution method
Method in brief: (§2)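 CLSI agar dilution on recent Korean clinical anaerobe isolates. Inoculum 10^5 CFU per spot by replicator. Plates incubated in an anaerobic chamber at 37°C for 48 h. For piperacillin plus tazobactam, tazobactam was held constant at 4 μg/ml. Resistance and susceptibility rates derived from MICs.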

[3] = tested on: Peptoniphilus asaccharolyticus; experiment: Antimicrobial activity against Peptoniphilus asaccharolyticus after 48 hrs by agar dilution method; method in brief: as §1
Bacteroides caccae [4] = experiment: Antimicrobial activity against Bacteroides caccae after 48 hrs by agar dilution method
Method in brief: (§3)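 MICs on clinical anaerobe isolates by the CLSI agar dilution method. Inoculum of 10^5 CFU applied with a Steers replicator. Plates incubated 48 h at 37°C in an anaerobic chamber.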

[5] = tested on: Peptoniphilus asaccharolyticus; experiment: Antimicrobial activity against Peptoniphilus asaccharolyticus assessed as percent susceptible isolates after 48 hrs by agar dilution method; method in brief: as §1
Phocaeicola vulgatus = experiment: Antimicrobial activity against Bacteroides vulgatus after 48 hrs by agar dilution method; method in brief: as §3
Bacteroides ovatus = experiment: Antimicrobial activity against Bacteroides ovatus assessed as percent susceptible isolates after 48 hrs by agar dilution method
[6] = tested on: Parabacteroides distasonis; experiment: Antimicrobial activity against Bacteroides distasonis assessed as percent resistant isolates after 48 hrs by agar dilution method; method in brief: as §2
[7] = tested on: Bifidobacterium adolescentis; experiment: Antimicrobial activity against Bifidobacterium adolescentis assessed as percent susceptible isolates after 48 hrs by agar dilution method
Bifidobacterium sp. [8] = experiment: Antimicrobial activity against Bifidobacterium sp. assessed as percent susceptible isolates after 48 hrs by agar dilution method; method in brief: as §1
Bacteroides fragilis = experiment: Antimicrobial activity against Bacteroides fragilis assessed as percent susceptible isolates after 48 hrs by agar dilution method
Hoylesella oralis = experiment: Antimicrobial activity against Prevotella oralis assessed as percent resistant isolates after 48 hrs by agar dilution method; method in brief: as §2
Prevotella bivia = experiment: Antimicrobial activity against Prevotella bivia assessed as percent susceptible isolates after 48 hrs by agar dilution method; method in brief: as §1
Actinomyces naeslundii = experiment: Antimicrobial activity against Actinomyces naeslundii assessed as percent susceptible isolates after 48 hrs by agar dilution method
Eggerthella lenta [9] = experiment: Antimicrobial activity against Eubacterium lentum assessed as percent susceptible isolates after 48 hrs by agar dilution method; method in brief: as §1
Parvimonas micra = experiment: Antimicrobial activity against Peptostreptococcus micros after 48 hrs by agar dilution method; method in brief: as §1
Prevotella buccae = experiment: Antimicrobial activity against Prevotella buccae after 48 hrs by agar dilution method; conditions: Segatella buccae; method in brief: as §1
Fusobacterium mortiferum = experiment: Antimicrobial activity against Fusobacterium mortiferum after 48 hrs by agar dilution method; method in brief: as §1
Bacteroides caccae [10] = experiment: Antimicrobial activity against Bacteroides caccae assessed as percent susceptible isolates after 48 hrs by agar dilution method
Eggerthella lenta [11] = experiment: Antimicrobial activity against Eubacterium lentum after 48 hrs by agar dilution method; method in brief: as §1
Anaerococcus prevotii [12] = experiment: Antimicrobial activity against Anaerococcus prevotii assessed as percent susceptible isolates after 48 hrs by agar dilution method
Anaerococcus prevotii [13] = experiment: Antimicrobial activity against Anaerococcus prevotii after 48 hrs by agar dilution method; method in brief: as §3
Bifidobacterium sp. [14] = experiment: Antimicrobial activity against Bifidobacterium sp. after 48 hrs by agar dilution method; method in brief: as §3
Schaalia odontolytica [15] = experiment: Antimicrobial activity against Actinomyces odontolyticus assessed as percent resistant isolates after 48 hrs by agar dilution method; method in brief: as §2
[16] = tested on: Peptoniphilus asaccharolyticus; experiment: Antimicrobial activity against Peptoniphilus asaccharolyticus assessed as percent resistant isolates after 48 hrs by agar dilution method; method in brief: as §2
Schaalia odontolytica [17] = experiment: Antimicrobial activity against Actinomyces odontolyticus assessed as percent susceptible isolates after 48 hrs by agar dilution method

O=C(N[C@H](CO)[C@H](O)c1ccc([N+](=O)[O-])cc1)C(Cl)Cl [CHLORAMPHENICOL]
MIC (Prevotella intermedia): 0.5 µg/mL (≈ 1.55 µM) | MIC50 (Prevotella intermedia): 0.5 µg/mL (≈ 1.55 µM) | MIC90 (Prevotella intermedia): 1 µg/mL (≈ 3.09 µM) | MIC [1]: 0.13 µg/mL (≈ 0.402 µM) | Activity (Schaalia meyeri): 92% | MIC (Fusobacterium necrogenes): 0.13 µg/mL (≈ 0.402 µM) | Activity (Bifidobacterium sp. [2]): 0% | MIC50 [3]: 2 µg/mL (≈ 6.19 µM) | MIC90 [3]: 4 µg/mL (≈ 12.4 µM) | MIC (Bacteroides caccae [4]): 4 µg/mL (≈ 12.4 µM) | MIC50 (Bacteroides caccae [4]): 4 µg/mL (≈ 12.4 µM) | MIC90 (Bacteroides caccae [4]): 8 µg/mL (≈ 24.8 µM) | Activity [5]: 100% | MIC (Phocaeicola vulgatus): 4 µg/mL (≈ 12.4 µM) | MIC50 (Phocaeicola vulgatus): 4 µg/mL (≈ 12.4 µM) | MIC90 (Phocaeicola vulgatus): 8 µg/mL (≈ 24.8 µM) | Activity (Bacteroides ovatus): 98% | Activity [6]: 0% | Activity [7]: 92% | Activity (Bifidobacterium sp. [8]): 92% | Activity (Bacteroides fragilis): 98% | Activity (Hoylesella oralis): 0% | Activity (Prevotella bivia): 100% | Activity (Actinomyces naeslundii): 92% | Activity (Eggerthella lenta [9]): 92% | MIC50 (Parvimonas micra): 2 µg/mL (≈ 6.19 µM) | MIC90 (Parvimonas micra): 2 µg/mL (≈ 6.19 µM) | MIC50 (Prevotella buccae): 4 µg/mL (≈ 12.4 µM) | MIC90 (Prevotella buccae): 8 µg/mL (≈ 24.8 µM) | MIC (Fusobacterium mortiferum): 0.13 µg/mL (≈ 0.402 µM) | Activity (Bacteroides caccae [10]): 98% | MIC (Eggerthella lenta [11]): 1 µg/mL (≈ 3.09 µM) | MIC50 (Eggerthella lenta [11]): 1 µg/mL (≈ 3.09 µM) | MIC90 (Eggerthella lenta [11]): 2 µg/mL (≈ 6.19 µM) | Activity (Anaerococcus prevotii [12]): 93% | MIC50 (Anaerococcus prevotii [13]): 4 µg/mL (≈ 12.4 µM) | MIC90 (Anaerococcus prevotii [13]): 8 µg/mL (≈ 24.8 µM) | MIC (Bifidobacterium sp. [14]): 1 µg/mL (≈ 3.09 µM) | MIC50 (Bifidobacterium sp. [14]): 1 µg/mL (≈ 3.09 µM) | MIC90 (Bifidobacterium sp. [14]): 2 µg/mL (≈ 6.19 µM) | Activity (Schaalia odontolytica [15]): 0% | Activity [16]: 0% | Activity (Schaalia odontolytica [17]): 92%

C[C@@H](O)[C@H]1C(=O)N2C(C(=O)O)=C(SCCNC=N)C[C@H]12 [IMIPENEM ANHYDROUS]
MIC (Prevotella intermedia): 0.02 µg/mL (≈ 0.0668 µM) | MIC50 (Prevotella intermedia): 0.03 µg/mL (≈ 0.1 µM) | MIC90 (Prevotella intermedia): 0.06 µg/mL (≈ 0.2 µM) | MIC [1]: 0.02 µg/mL (≈ 0.0668 µM) | Activity (Schaalia meyeri): 100% | MIC (Fusobacterium necrogenes): 0.02 µg/mL (≈ 0.0668 µM) | Activity (Bifidobacterium sp. [2]): 0% | MIC50 [3]: ≤ 0.008 µg/mL | MIC90 [3]: 0.03 µg/mL (≈ 0.1 µM) | MIC50 (Bacteroides caccae [4]): 0.5 µg/mL (≈ 1.67 µM) | MIC90 (Bacteroides caccae [4]): 4 µg/mL (≈ 13.4 µM) | Activity [5]: 100% | MIC50 (Phocaeicola vulgatus): 0.5 µg/mL (≈ 1.67 µM) | MIC90 (Phocaeicola vulgatus): 4 µg/mL (≈ 13.4 µM) | Activity (Bacteroides ovatus): 95% | Activity [6]: 4% | Activity [7]: 100% | Activity (Bifidobacterium sp. [8]): 100% | Activity (Bacteroides fragilis): 98% | Activity (Hoylesella oralis): 0% | Activity (Prevotella bivia): 100% | Activity (Actinomyces naeslundii): 100% | Activity (Eggerthella lenta [9]): 100% | MIC50 (Parvimonas micra): 0.125 µg/mL (≈ 0.418 µM) | MIC90 (Parvimonas micra): 2 µg/mL (≈ 6.68 µM) | MIC50 (Prevotella buccae): 0.06 µg/mL (≈ 0.2 µM) | MIC90 (Prevotella buccae): 0.5 µg/mL (≈ 1.67 µM) | MIC (Fusobacterium mortiferum): 0.02 µg/mL (≈ 0.0668 µM) | Activity (Bacteroides caccae [10]): 95% | MIC50 (Eggerthella lenta [11]): 0.06 µg/mL (≈ 0.2 µM) | MIC90 (Eggerthella lenta [11]): 0.5 µg/mL (≈ 1.67 µM) | Activity (Anaerococcus prevotii [12]): 100% | MIC50 (Anaerococcus prevotii [13]): 0.06 µg/mL (≈ 0.2 µM) | MIC90 (Anaerococcus prevotii [13]): 0.25 µg/mL (≈ 0.835 µM) | MIC50 (Bifidobacterium sp. [14]): 0.06 µg/mL (≈ 0.2 µM) | MIC90 (Bifidobacterium sp. [14]): 0.5 µg/mL (≈ 1.67 µM) | Activity (Schaalia odontolytica [15]): 0% | Activity [16]: 0% | Activity (Schaalia odontolytica [17]): 100%

C[C@@H](O)[C@H]1C(=O)N2C(C(=O)O)=C(S[C@@H]3CN[C@H](C(=O)N(C)C)C3)[C@H](C)[C@H]12 [MEROPENEM]
MIC50 (Prevotella intermedia): 0.06 µg/mL (≈ 0.156 µM) | MIC90 (Prevotella intermedia): 0.06 µg/mL (≈ 0.156 µM) | MIC [1]: 0.008 µg/mL (≈ 0.0209 µM) | Activity (Schaalia meyeri): 92% | MIC (Fusobacterium necrogenes): 0.008 µg/mL (≈ 0.0209 µM) | Activity (Bifidobacterium sp. [2]): 8% | MIC50 [3]: ≤ 0.008 µg/mL | MIC90 [3]: 0.03 µg/mL (≈ 0.0782 µM) | MIC50 (Bacteroides caccae [4]): 0.25 µg/mL (≈ 0.652 µM) | MIC90 (Bacteroides caccae [4]): 2 µg/mL (≈ 5.22 µM) | Activity [5]: 100% | MIC50 (Phocaeicola vulgatus): 0.25 µg/mL (≈ 0.652 µM) | MIC90 (Phocaeicola vulgatus): 2 µg/mL (≈ 5.22 µM) | Activity (Bacteroides ovatus): 98% | Activity [6]: 0% | Activity [7]: 92% | Activity (Bifidobacterium sp. [8]): 92% | Activity (Bacteroides fragilis): 92% | Activity (Hoylesella oralis): 0% | Activity (Prevotella bivia): 100% | Activity (Actinomyces naeslundii): 92% | Activity (Eggerthella lenta [9]): 92% | MIC (Parvimonas micra): 0.01 µg/mL (≈ 0.0261 µM) | MIC50 (Parvimonas micra): 0.25 µg/mL (≈ 0.652 µM) | MIC90 (Parvimonas micra): 4 µg/mL (≈ 10.4 µM) | MIC50 (Prevotella buccae): 0.125 µg/mL (≈ 0.326 µM) | MIC90 (Prevotella buccae): 0.5 µg/mL (≈ 1.3 µM) | MIC (Fusobacterium mortiferum): 0.008 µg/mL (≈ 0.0209 µM) | Activity (Bacteroides caccae [10]): 98% | MIC50 (Eggerthella lenta [11]): 0.125 µg/mL (≈ 0.326 µM) | MIC90 (Eggerthella lenta [11]): 2 µg/mL (≈ 5.22 µM) | Activity (Anaerococcus prevotii [12]): 100% | MIC50 (Anaerococcus prevotii [13]): 0.06 µg/mL (≈ 0.156 µM) | MIC90 (Anaerococcus prevotii [13]): 0.125 µg/mL (≈ 0.326 µM) | MIC50 (Bifidobacterium sp. [14]): 0.125 µg/mL (≈ 0.326 µM) | MIC90 (Bifidobacterium sp. [14]): 2 µg/mL (≈ 5.22 µM) | Activity (Schaalia odontolytica [15]): 8% | Activity [16]: 0% | Activity (Schaalia odontolytica [17]): 92%
